By pKi is commonly meant the negative decadic logarithm of the Ki, by convention in mol/L. Read a high pKi as a small Ki. A word on the pKb: it is −log10 of the Kb, conventionally taken in molar units.

Our source for the pKi and pKb values is ChEMBL document CHEMBL1132324, “Structure-activity relationships in 1,4-benzodioxan-related compounds. 6. Role of the dioxane unit on selectivity for alpha(1)-adrenoreceptor subtypes” (J Med Chem, 1999).

Experiment [1] has as its target T1, 5-hydroxytryptamine receptor 1A (Homo sapiens) (UniProt P08908).
T1 sequence (whole entry): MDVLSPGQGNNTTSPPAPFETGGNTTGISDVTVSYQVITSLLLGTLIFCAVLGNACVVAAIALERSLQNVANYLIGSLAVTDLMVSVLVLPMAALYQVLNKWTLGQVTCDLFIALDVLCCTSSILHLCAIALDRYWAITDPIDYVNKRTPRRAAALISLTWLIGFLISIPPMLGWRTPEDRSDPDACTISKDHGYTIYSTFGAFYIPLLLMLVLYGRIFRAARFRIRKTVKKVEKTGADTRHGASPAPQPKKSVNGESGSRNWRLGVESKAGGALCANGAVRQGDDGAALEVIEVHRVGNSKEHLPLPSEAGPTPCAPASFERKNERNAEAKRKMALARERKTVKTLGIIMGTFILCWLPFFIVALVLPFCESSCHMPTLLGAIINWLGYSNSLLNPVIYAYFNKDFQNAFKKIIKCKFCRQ
Nature of the experiment: The binding affinity was evaluated on cloned human 5-hydroxytryptamine 1A receptor expressed in HeLa cells by using DPAT as radioligand. The class given is cell-based. In outline:
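Membranes from HeLa cells stably expressing human 5-HT1A, in 50 mM Tris-HCl pH 7.4, 2.5 mM MgCl2, 10 μM pargyline. Nonspecific binding with 10 μM 5-HT. Filtration. Ki by Cheng-Prusoff. 2–3 experiments in triplicate.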

The target in experiment [2] is D(2) dopamine receptor (Rattus norvegicus) (UniProt P61169). Nature of the experiment: The binding affinity was evaluated on Dopamine receptor D2 expressed in rat striatum by using [3H]spiperone as radioligand. The class given is tissue-based. In outline: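 Rat striatum membranes in Tris-HCl with 10 μM pargyline, 0.1% ascorbic acid, 120 mM NaCl, 5 mM KCl, 2 mM CaCl2, 1 mM MgCl2. Incubated 15 min at 37 °C with 0.2–0.6 nM [3H]spiperone. Nonspecific binding with 1 μM (+)-butaclamol. Ki by Cheng-Prusoff. 2–3 experiments in triplicate.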

Experiment [3] has as its system Alpha-1B adrenergic receptor (Cavia porcellus). In words: Antagonist affinity was expressed as apparent pKb at Alpha-1B adrenergic receptor on isolated Guinea pig spleen (Alpha-1B).
In experiment [4] the target is T2, Alpha-1A adrenergic receptor (Rattus norvegicus) (UniProt P43140).
T2 sequence (whole entry): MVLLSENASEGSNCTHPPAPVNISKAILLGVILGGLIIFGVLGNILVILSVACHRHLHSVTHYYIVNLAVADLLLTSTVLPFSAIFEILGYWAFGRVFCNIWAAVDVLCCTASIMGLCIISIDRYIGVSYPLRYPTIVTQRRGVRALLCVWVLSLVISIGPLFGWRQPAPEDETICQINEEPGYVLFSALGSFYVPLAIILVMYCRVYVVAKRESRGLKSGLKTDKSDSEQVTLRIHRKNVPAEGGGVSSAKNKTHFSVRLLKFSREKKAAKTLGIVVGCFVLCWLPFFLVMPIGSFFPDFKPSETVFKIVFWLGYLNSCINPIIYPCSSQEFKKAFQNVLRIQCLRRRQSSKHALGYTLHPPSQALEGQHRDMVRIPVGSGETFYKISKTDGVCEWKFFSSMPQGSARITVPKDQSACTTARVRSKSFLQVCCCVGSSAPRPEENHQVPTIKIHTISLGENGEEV
Nature of the experiment: Antagonist affinity was expressed as apparent pKb at Alpha-1A adrenergic receptor on isolated rat prostatic vas deferens (alpha1A). Type of experiment: functional, tissue-based. In outline:
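Rat prostatic vas deferens in Tyrode with 0.1 μM cocaine. Equilibrated 60 min, primed twice with 10 μM noradrenaline, then a control cumulative (–)-noradrenaline curve recorded isometrically. Antagonist equilibrated 30 min before a repeat curve. Apparent pKb = log(DR−1) − log[B], with DR as the ratio of agonist EC50 with/without antagonist. 2–3 antagonist concentrations, each tested four times.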

The target in experiment [5] is T3, Alpha-1D adrenergic receptor (Homo sapiens) (UniProt P25100).
T3 sequence (whole entry): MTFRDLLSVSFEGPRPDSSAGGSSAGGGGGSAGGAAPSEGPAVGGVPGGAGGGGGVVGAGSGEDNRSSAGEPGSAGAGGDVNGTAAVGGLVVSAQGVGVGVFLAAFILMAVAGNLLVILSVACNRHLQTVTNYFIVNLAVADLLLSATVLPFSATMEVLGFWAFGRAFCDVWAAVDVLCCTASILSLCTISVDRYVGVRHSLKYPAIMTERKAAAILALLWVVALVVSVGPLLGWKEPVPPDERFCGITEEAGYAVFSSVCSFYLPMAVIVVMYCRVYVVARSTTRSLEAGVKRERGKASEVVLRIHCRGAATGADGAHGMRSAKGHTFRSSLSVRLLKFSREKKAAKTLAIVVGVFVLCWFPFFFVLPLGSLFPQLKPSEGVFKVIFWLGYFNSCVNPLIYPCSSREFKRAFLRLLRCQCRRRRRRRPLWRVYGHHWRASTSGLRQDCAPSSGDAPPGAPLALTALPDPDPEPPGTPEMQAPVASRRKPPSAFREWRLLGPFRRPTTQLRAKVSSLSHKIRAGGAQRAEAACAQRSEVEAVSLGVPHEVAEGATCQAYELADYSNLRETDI
In words: The binding affinity was evaluated on cloned human Alpha-1D adrenergic receptor expressed in chinese hamster ovary(CHO) cells by using [3H]-prazosin as radioligand. The class given is cell-based. In outline:
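Membranes (30 μg protein) from CHO cells stably expressing each human α1 subtype, in 50 mM Tris-HCl pH 7.4. Incubated with 0.1–0.4 nM [3H]prazosin for 30 min at 25 °C, competitor 1 pM–10 μM. Nonspecific binding with 10 μM phentolamine. Ki by Cheng-Prusoff. 2–3 experiments in triplicate.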

Each structure is given as a SMILES string. Bounds are passed on as bounds.

Sequence of D(2) dopamine receptor (Rattus norvegicus) (P61169 whole entry): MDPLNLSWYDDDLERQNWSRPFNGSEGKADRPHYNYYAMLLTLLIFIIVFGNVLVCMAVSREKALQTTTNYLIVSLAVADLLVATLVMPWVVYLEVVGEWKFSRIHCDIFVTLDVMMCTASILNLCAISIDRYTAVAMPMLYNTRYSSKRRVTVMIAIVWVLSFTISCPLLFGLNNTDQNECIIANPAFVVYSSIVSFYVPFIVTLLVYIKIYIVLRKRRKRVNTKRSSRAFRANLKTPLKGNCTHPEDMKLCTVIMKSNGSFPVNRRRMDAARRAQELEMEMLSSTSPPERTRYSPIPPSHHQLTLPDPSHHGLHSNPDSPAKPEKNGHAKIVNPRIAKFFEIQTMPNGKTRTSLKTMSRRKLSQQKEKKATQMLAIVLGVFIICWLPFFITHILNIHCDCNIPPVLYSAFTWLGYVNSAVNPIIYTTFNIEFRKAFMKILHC

Take `COc1cccc(OC)c1OCCNCC1C(=O)c2ccccc2OC1c1ccccc1` (stereo unspecified): the pKi was 6.73 in experiment [1] and below 6 in experiment [2].
Regarding `COc1cccc(OC)c1OCCNCC1Oc2ccccc2CC1c1ccccc1` (stereo in doubt; 7), the negative logarithm of the Kb (pKb) turned out to be 5.54 in experiment [3] and 7.36 in experiment [4]. Besides, the values for the pKi in experiment [1], in experiment [2] and in experiment [5] were 6.84, below 6 and 7.28, respectively.
For `COc1cccc(OC)c1OCCNCCOc1ccccc1OCc1ccccc1`, the pKb is 7.87 in experiment [3] and 8.39 in experiment [4]. Also, the negative logarithm of the Ki (pKi) came to 7.93 in experiment [1] and 10.2 in experiment [5].
